Rows were chosen to be rich in hits. Some 7.6% of all compounds tested hit in one or more screens of this group.
DAT uptake mod: modulates human dopamine transporter uptake under cocaine. Q01959. LLC-PK1 hDAT cells, [14C]-dopamine uptake with cocaine IC80; actives deviate in either direction. B-score at 10 µM. hit rate 1.3% among 110,000;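 active = Z score or B-score, a plate-position-corrected score, falls beyond the plate's 99.7% confidence bounds, in either direction; inactive = both scores lie inside the 99.7% bounds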
Target sequence (Q01959 whole entry, looked up): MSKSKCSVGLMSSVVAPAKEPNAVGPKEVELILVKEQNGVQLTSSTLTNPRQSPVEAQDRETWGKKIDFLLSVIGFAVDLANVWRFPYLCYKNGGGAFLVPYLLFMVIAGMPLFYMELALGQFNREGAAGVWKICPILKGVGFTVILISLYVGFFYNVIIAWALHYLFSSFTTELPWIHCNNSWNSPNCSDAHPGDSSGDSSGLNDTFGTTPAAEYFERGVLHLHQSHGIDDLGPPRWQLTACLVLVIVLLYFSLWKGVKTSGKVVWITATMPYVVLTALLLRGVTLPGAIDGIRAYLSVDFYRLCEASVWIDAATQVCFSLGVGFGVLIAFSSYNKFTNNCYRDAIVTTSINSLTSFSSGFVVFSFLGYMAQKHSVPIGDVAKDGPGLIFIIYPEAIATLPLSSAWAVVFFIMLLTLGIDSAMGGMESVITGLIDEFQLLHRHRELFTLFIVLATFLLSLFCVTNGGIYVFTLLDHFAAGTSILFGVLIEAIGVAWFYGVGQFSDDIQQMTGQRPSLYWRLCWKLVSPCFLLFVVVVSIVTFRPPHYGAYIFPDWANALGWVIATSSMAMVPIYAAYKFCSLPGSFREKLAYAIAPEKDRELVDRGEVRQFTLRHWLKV
D1 mod: allosterically modulates the human D1 dopamine receptor. hit rate 5.9% among 58,000. HEK293 D1, CRE-luciferase, dopamine EC30 potentiation; actives deviate in either direction. P21728. B-score at 10 µM;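 active = luminescence count or its row- and column-corrected plate score outside the 99.7% band of the plate's sample wells, on either side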
Jurkat tox 60K: cytotoxic compounds reducing Jurkat cell viability; inhibition, % at 4 µM; hit rate 1.2% among 56,000; Jurkat E6.1 viability, ATP luminescence, 48 h;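 active = inhibition above the mean inhibition of all tested compounds plus 3 SD, cut at about 28% in these data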
M1 antagonist: M1 muscarinic receptor (rat) antagonism; P08482; CHO-M1 cells, Fluo-4 calcium, ACh EC80 antagonist mode; hits give low values; B-score at 10 µM; hit rate 3.4% among 64,000; AID 628;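 active = calcium fluorescence response, raw or row-and-column corrected B-score, differing from the plate sample mean either way at a set confidence level, mostly lower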
M1 ag: agonists of M1 muscarinic receptor. CHO-M1 cells, Fluo-4 calcium fluorescence, agonist mode; hits give high values. B-score at 10 µM. hit rate 3% among 64,000. AID 626;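 active = fluorescence rise, raw or as B-score row- and column-corrected plate score, outside the 99.7% band of its plate's samples, either direction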
HEK293 NFkB inh: inhibitors of the PMA/ionomycin-induced NF-kB reporter in HEK293 cells; HEK-293 NF-kB luciferase reporter, luminescence; inhibition, % at 3 µM; AID 465; hit rate 0.21% among 62,000;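 active = inhibition above the mean of all tested compounds plus 3 SD, cut at about 40% in these data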
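Material: HEK-293 cells with stable firefly luciferase reporter driven by four HIV NF-kB elements / Also added: PMA plus ionomycin mix as NF-kB-activating stimulus / Compound dosing: 3 µM once, 0.30% DMSO / Times: 1 h pretreatment, 16 h stimulation, 37 °C / Signal: luminescence / Evaluation: per-plate % inhibition versus controls / Benchmarks: DMSO and 10 µM reference inhibitor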
M1 ag confirm: rat M1 muscarinic agonism, confirmation; shares compounds with M1 ag; CHO-M1 cells, Fluo-4 calcium fluorescence, agonist mode; actives lie on both sides; fluorescence change (max-min) at 10 µM; hit rate 19% among 1,700; AID 1488;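 active = fluorescence change differs from the solvent-only DMSO control mean at a set confidence level in both duplicate runs; inconclusive = differs from solvent-only control mean in just one of two runs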;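 also: an EC20 dose of acetylcholine follows compound addition during the same imaging run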
M4 ag counter: counter-screen for M1 agonists: activity at rat M4 receptor; hit rate 9% among 1,700; CHO M4/Gqi5 cells, Fluo-4 calcium fluorescence, agonist mode; actives lie on both sides; fluorescence change (max-min) at 10 µM; shares compounds with M1 ag;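 active = fluorescence change differing from the plate's solvent-only control wells at 99.7% confidence in both duplicates, whether higher or lower; inconclusive = differs from solvent controls in only one of two duplicates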
Each line names hits and unclear results; the compound was inactive in the other large screens (follow-up assays come after a bar, where shown).

COc1ccc(C(=O)N2CCN(c3ccc(C)c(C)c3)CC2)cc1OC	M1 ag -2.5 | M1 ag confirm inconclusive | M4 ag counter -83
CCN1CCN(Cc2ccc(OC)c(OCc3ccccc3)c2)CC1	none
CCOc1ccc(-c2nc(CSCC(=O)N3CCN(c4cccc(OC)c4)CC3)c(C)o2)cc1	none
Cc1c(C(=O)N2CCN(c3ccccc3F)CC2)sc2ncn(CC(=O)N3CCOCC3)c(=O)c12	M1 ag 3.7 | M1 ag confirm inactive | M4 ag counter inconclusive
C=CCNS(=O)(=O)c1cccc2cc(C(=O)O)c(O)cc12	M1 ag 3.6 | M1 ag confirm inactive | M4 ag counter inactive
CCN1C(=O)c2cccc3c(NC(=O)c4ccc5c(c4)OCCO5)ccc1c23	M1 ag 9 | M1 ag confirm inactive | M4 ag counter 134
O=C(COc1ccc(Cl)cc1Cl)Nc1ccc2nc3n(c(=O)c2c1)CCCC3	none (no result: D1 mod)
CC1CCN(c2nc3ccccc3nc2C(C#N)C(=O)NC2CCCCC2)CC1 (stereo not drawn)	M1 ag 8.76 | M1 ag confirm 105 | M4 ag counter inactive
COc1ccc(N(CC(=O)NC2CCCC2)C(=O)Cn2nnc(-c3ccc(F)cc3)n2)cc1OC	none
COc1ccc(CNC(=O)C(C#N)c2nc3ccccc3nc2N2CCCC2)cc1 (stereo not drawn)	M1 antagonist -6.88, M1 ag 165 | M1 ag confirm 373 | M4 ag counter 562
Cc1ccc(-c2nnn(CC(=O)O)n2)cc1	none (no result: Jurkat tox 60K)
COc1cccc(-c2cc3c(-n4cccc4)ncnc3o2)c1	none (no result: D1 mod, Jurkat tox 60K, M1 antagonist, M1 ag, HEK293 NFkB inh)
O=C1CC(N2CCCN(C3CC(=O)N(c4ccc(F)cc4)C3=O)CC2)C(=O)N1c1ccc(F)cc1 (stereo not drawn)	none
N=c1c(C(=O)NCc2ccco2)cc2c(=O)n3ccccc3nc2n1Cc1ccc(Cl)cc1	none (no result: M1 antagonist, M1 ag)
COCCCn1c(=NC(=O)c2ccncc2)c(C#N)cc2c(=O)n3cccc(C)c3nc21	M1 ag 129 | M1 ag confirm 469 | M4 ag counter 363
Cc1nc2ccccc2c(=O)n1/N=C/c1cn(-c2ccccc2)nc1-c1cccs1	M1 ag 3.52 | M1 ag confirm inconclusive | M4 ag counter inactive
Cc1c(NC(=O)CSc2ccc3c(c2)OCCO3)c(=O)n(-c2ccccc2)n1C	none
C=CCOc1ccc(C2C(C(=O)c3cccs3)=C(O)C(=O)N2c2nnc(C)s2)cc1 (stereo not drawn)	none (no result: D1 mod, Jurkat tox 60K, M1 antagonist, M1 ag, HEK293 NFkB inh)
COc1ccc(-c2nn(C)c(=O)c3ccccc23)cc1CNS(C)(=O)=O	none
NC(=O)C1CCN(c2nc(C3CC3)nc3c2nnn3Cc2ccccc2Cl)CC1	none (no result: D1 mod, Jurkat tox 60K)
COC(=O)c1c(NC(=O)c2ccoc2C)sc2c1CCC2	M1 ag 2.24 | M1 ag confirm inactive | M4 ag counter inactive
Cc1cc(C)c2cc(C#N)c(SCC(=O)NCC3CCCO3)nc2c1 (stereo not drawn)	M1 ag 2.6 (no result: D1 mod) | M1 ag confirm inconclusive | M4 ag counter inconclusive
CN(C)CCCN(C(=O)c1cccs1)c1nc(-c2ccccc2)cs1	D1 mod -4.8, M1 antagonist -8.7, M1 ag 14 | M1 ag confirm inactive | M4 ag counter inactive
CCC1=C2CC[C@H]3C(=O)N(CC)C(=O)[C@H]3[C@H]2[C@@]2(Cc3ccccc3)C(=O)N(Cc3ccccc3)C(=O)N2C1=O	none (no result: D1 mod, Jurkat tox 60K, M1 antagonist, M1 ag, HEK293 NFkB inh)
COc1ccc(N2C(=O)CCC2=O)cc1	none
CC(C)Cn1c2c(c(O)c(C(=O)Nc3ccc(F)cc3)c1=O)CCCC2	M1 ag 2.98 (no result: D1 mod) | M1 ag confirm inconclusive | M4 ag counter inactive
CC(C)(C)OC(=O)NCCc1nnc(SCC(=O)c2ccc(Cl)cc2)o1	none
COc1ccc(C2C(C(=O)c3cccs3)=C(O)C(=O)N2c2nncs2)cc1 (stereo not drawn)	M1 ag 93 (no result: Jurkat tox 60K) | M1 ag confirm 439 | M4 ag counter 339
CCOC(=O)/C(C#N)=C1\Nc2ccccc2N=C1N(CC(C)C)CC(C)C	M1 ag 8.1 (no result: Jurkat tox 60K, HEK293 NFkB inh) | M1 ag confirm inconclusive | M4 ag counter inactive
COc1ccc(C(=O)NN2C(=O)C3C4C=CC(O4)C3C2=O)cc1 (stereo not drawn)	none (no result: D1 mod, Jurkat tox 60K, M1 antagonist, M1 ag, HEK293 NFkB inh)
CC1CCN(C(=O)CSCC(=O)Nc2nc(-c3cccs3)cs2)CC1	none
C/C=C(/C)C(=O)OC1c2c(ccc3ccc(=O)oc23)OC(C)(C)C1OC(=O)/C(C)=C\C (stereo not drawn)	none (no result: D1 mod, Jurkat tox 60K, M1 antagonist, M1 ag, HEK293 NFkB inh)
O=C(Nc1ccccc1)c1ccccc1NC(=O)C1CCCCC1	none (no result: D1 mod, Jurkat tox 60K, M1 antagonist, M1 ag, HEK293 NFkB inh)
CCOc1ccc2nc(NC(=O)CS(=O)(=O)c3ccccc3)sc2c1	M1 ag 2.2 | M1 ag confirm inactive | M4 ag counter inactive
COc1ccc(N2CS(=O)(=O)/C(=C/N(C)C)C2=O)cc1	none (no result: D1 mod, Jurkat tox 60K, M1 antagonist, M1 ag, HEK293 NFkB inh)
Cc1cccc(C(=O)OCc2cc3ccccc3[nH]c2=O)c1	none
CCOc1ccc(/C=c2\sc3nc(-c4ccco4)nn3c2=O)cc1OCC	M1 ag 105 | M1 ag confirm inconclusive | M4 ag counter inactive
COc1ccc(S(=O)(=O)NCCOc2ccccc2)cc1OC	M1 ag 2.33 (no result: D1 mod) | M1 ag confirm inactive | M4 ag counter inactive
COc1ccc(CCNC(=O)C2CC(=O)N(c3ccc(F)cc3)C2)cc1OC (stereo not drawn)	none (no result: Jurkat tox 60K, HEK293 NFkB inh)
CN(C)c1ccc(/C=C/C(O)=C2/C(=O)N(C)C3(C)CC2c2ccccc2O3)cc1 (stereo not drawn)	M1 ag 28 | M1 ag confirm 232 | M4 ag counter 229
O=C(O)c1cn(-c2ccccc2)nc1-c1cccnc1	none
Cc1cccc2cc3c(N)c(C(=O)N4CCOCC4)sc3nc12	Jurkat tox 60K 75.5, M1 ag 6.99 | M1 ag confirm inconclusive | M4 ag counter inactive
CCCCCCOC(=O)C(C#N)c1nc2ccccc2nc1N1CCN(C)CC1 (stereo not drawn)	M1 antagonist 1.95, M1 ag 5.07 | M1 ag confirm inactive | M4 ag counter inconclusive
CCCn1c(C2CC(=O)N(c3cc(OC)ccc3OC)C2)nc2ccccc21 (stereo not drawn)	M1 ag 3.73 | M1 ag confirm inactive | M4 ag counter inactive
Cc1cccc(N2C(=O)c3cccc4c(N(C)CCO)ccc(c34)C2=O)c1	M1 antagonist -14, M1 ag 351 (no result: D1 mod) | M1 ag confirm 1544 | M4 ag counter 1425
CCc1cc2c(-c3ccccc3)cc(=O)oc2c(CN2CCOCC2)c1O	M1 ag 15 | M1 ag confirm inactive | M4 ag counter inactive
COc1ccc(-c2nnc3ccc(SCC(=O)N4CCCCC4)nn23)cc1OC	M1 ag -3.48 | M1 ag confirm inactive | M4 ag counter inactive

Screening results as filed in PubChem BioAssay.
